As usually defined, the IC50 is the concentration that gives 50% inhibition.

We go through 17 compounds from ChEMBL document CHEMBL3259707, “Design and synthesis of human ABCB1 (P-glycoprotein) inhibitors by peptide coupling of diverse chemical scaffolds on carboxyl and amino termini of (S)-valine-derived thiazole amino acid” (J Med Chem, 2014).

Series [1] deals with T1, ATP-dependent translocase ABCB1 (Homo sapiens, UniProt P08183). As to the kind of experiment: Inhibition of human wild type P-gp expressed in BacMam virus infected human HeLa cells assessed as calcein-AM accumulation after 10 mins by flow cytometry. The format is cell-based. The following applies: for inhibition (INH): human, 10 min. The method in brief: (§1)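 HeLa cells transduced with BacMam WT-P-gp (10–15 particles/cell); 10 mM butyric acid added after 3–4 h, grown overnight at 37 °C. Trypsinized cells exposed to compound, then 0.5 μM calcein-AM for 10 min at 37 °C in the dark. […] Two independent experiments in triplicate, ± SD.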

For series [2], the target named is T1, ATP-dependent translocase ABCB1. As to the kind of experiment: Inhibition of human wild type P-gp expressed in BacMam virus infected human HeLa cells assessed as calcein-AM accumulation at 10 uM after 10 mins by flow cytometry. The format is cell-based. The method in brief:
as §1

The nature of series [3]: Retardation factor of the compound using EtOAc-n-hexane at ratio of 1:1 by thin layer chromatography. The format is physicochemical.
The nature of series [4]: Retention time of the compound by HPLC analysis. The format is physicochemical. The method in brief:
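Reverse-phase C18 HPLC, isocratic acetonitrile/water 60:40, 1.0 mL/min, UV 254 nm; purity from major-peak area.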

The nature of series [5]: Retardation factor of the compound using EtOAc-n-hexane at ratio of 3:2 by thin layer chromatography. The format is physicochemical.

T1 sequence (P08183 whole entry): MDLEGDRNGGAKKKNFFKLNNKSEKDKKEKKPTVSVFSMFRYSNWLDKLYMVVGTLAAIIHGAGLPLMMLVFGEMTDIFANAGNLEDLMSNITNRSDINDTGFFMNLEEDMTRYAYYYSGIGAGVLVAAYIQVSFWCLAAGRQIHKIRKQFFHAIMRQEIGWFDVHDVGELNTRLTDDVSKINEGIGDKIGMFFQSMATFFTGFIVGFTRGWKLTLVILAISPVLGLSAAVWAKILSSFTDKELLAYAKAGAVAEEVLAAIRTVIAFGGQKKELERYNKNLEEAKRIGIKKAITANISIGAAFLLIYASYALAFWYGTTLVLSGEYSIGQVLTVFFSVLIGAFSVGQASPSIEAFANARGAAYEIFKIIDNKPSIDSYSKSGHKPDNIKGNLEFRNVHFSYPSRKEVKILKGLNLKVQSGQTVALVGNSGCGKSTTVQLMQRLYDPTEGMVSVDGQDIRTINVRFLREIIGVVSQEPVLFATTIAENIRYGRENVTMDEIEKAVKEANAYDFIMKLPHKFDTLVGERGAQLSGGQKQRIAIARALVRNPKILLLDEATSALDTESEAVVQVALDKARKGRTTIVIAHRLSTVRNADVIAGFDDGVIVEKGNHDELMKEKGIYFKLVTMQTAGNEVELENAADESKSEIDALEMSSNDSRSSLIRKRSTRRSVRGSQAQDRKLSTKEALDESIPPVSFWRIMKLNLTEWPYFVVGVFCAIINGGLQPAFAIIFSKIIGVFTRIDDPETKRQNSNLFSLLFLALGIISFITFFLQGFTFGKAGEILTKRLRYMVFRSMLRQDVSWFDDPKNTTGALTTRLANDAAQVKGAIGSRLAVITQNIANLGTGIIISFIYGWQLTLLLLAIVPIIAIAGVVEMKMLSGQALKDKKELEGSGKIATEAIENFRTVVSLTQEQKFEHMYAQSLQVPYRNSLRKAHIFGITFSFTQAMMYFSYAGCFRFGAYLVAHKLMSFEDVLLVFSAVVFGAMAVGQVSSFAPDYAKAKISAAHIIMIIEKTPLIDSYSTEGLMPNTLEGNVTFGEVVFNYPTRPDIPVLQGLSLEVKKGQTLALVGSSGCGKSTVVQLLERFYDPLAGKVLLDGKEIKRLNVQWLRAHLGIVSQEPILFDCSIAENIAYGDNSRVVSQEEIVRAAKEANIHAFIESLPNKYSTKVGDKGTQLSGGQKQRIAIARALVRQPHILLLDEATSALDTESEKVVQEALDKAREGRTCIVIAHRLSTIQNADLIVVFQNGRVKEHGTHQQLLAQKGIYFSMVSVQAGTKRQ

In the case of `COc1ccc(C(C)NC(=O)c2csc([C@@H](NC(=O)c3csc([C@@H](NC(=O)OC(C)(C)C)C(C)C)n3)C(C)C)n2)cc1` (stereo not given in full), in series [1], the IC50 was 2000 nM.
Turning to `COc1ccc(CNC(=O)c2csc([C@@H](NC(=O)c3csc([C@@H](NC(=O)OC(C)(C)C)C(C)C)n3)C(C)C)n2)c(OC)c1`, the 50% inhibitory concentration (IC50) in series [1] (hela) is 2000 nM.
`COc1cc2c(cc1OC)C(=O)C(CC1CCN(C(=O)c3csc([C@@H](NC(=O)OC(C)(C)C)C(C)C)n3)CC1)C2` (stereo not given in full): in series [2], the “inhibition (INH)” value is listed as 15%. Further, in series [3], the Rf turned out to be 0.2. The Retention_time in series [4] is recorded as 4.7 min.
For `CCOC(=O)c1csc([C@@H](NC(=O)c2cnc3ccccc3c2)C(C)C)n1` the same measures were 2%, 0.4 and 3.3 min.
For `CCOC(=O)c1csc([C@@H](NC(=O)/C=C/c2ccc(OC)c(OC)c2)C(C)C)n1` the same measures were 11%, 0.5 and 3.4 min.
Taken in the same sequence, the figures for `CCOC(=O)c1csc([C@@H](NC(=O)c2cc(OC)c(OC)c(OC)c2)C(C)C)n1` were 10%, 0.6 and 3.7 min.
As to `COc1ccc(NC(=O)c2csc([C@@H](NC(=O)c3csc([C@@H](NC(=O)OC(C)(C)C)C(C)C)n3)C(C)C)n2)c(OC)c1`, the half-maximal inhibitory concentration (IC50) in series [1] was 2500 nM. Moreover, the “inhibition (INH)” value in series [1] (hela) was “Dose-dependent effect”. Further, the Rf in series [3] came out at 0.55. Also, the Retention_time in series [4] is reported as 7.6 min.
For `COc1cc(NC(=O)c2csc([C@@H](NC(=O)c3csc([C@@H](NC(=O)OC(C)(C)C)C(C)C)n3)C(C)C)n2)cc(OC)c1OC` the same measures were 6500 nM, “Dose-dependent effect”, 0.45 and 8 min.
For `CCOC(=O)c1csc([C@@H](NC(=O)c2csc([C@@H](NC(=O)c3ccc(OC)c(OC)c3)C(C)C)n2)C(C)C)n1` the same measures were 16000 nM, “Dose-dependent effect”, 0.4 and 3.5 min.
For `CCOC(=O)c1csc([C@@H](NC(=O)c2csc([C@@H](NC(=O)c3cc(OC)c(OC)c(OC)c3)C(C)C)n2)C(C)C)n1`, in series [2], the “inhibition (INH)” value is 55%. For the same compound, the Rf in series [3] is 0.4. In series [4], the Retention_time is 3.6 min.
Taken in the same sequence, the figures for `COc1ccc([C@@H](C)NC(=O)c2csc([C@@H](NC(=O)c3cc(OC)c(OC)c(OC)c3)C(C)C)n2)cc1` were 24%, 0.45 and 3.9 min.
On to `COc1cc(NC(=O)c2csc([C@@H](NC(=O)c3cc(OC)c(OC)c(OC)c3)C(C)C)n2)cc(OC)c1`, for which the “inhibition (INH)” value in series [2] is listed as 37%. For the same compound, the Rf in series [3] is 0.55. For the same compound, the Retention_time in series [4] worked out at 4.3 min.
For `COc1cc(NC(=O)c2csc([C@@H](NC(=O)c3cc(OC)c(OC)c(OC)c3)C(C)C)n2)cc(OC)c1OC` the same measures were 58%, 0.4 and 3.3 min.
Taken in the same sequence, the figures for `COc1cc(CNC(=O)c2csc([C@@H](NC(=O)c3cc(OC)c(OC)c(OC)c3)C(C)C)n2)cc(OC)c1OC` were 4%, 0.3 and 2.7 min.
Consider `COc1cc(C(=O)N[C@H](c2nc(C(=O)NCc3ccc4c(c3)OCO4)cs2)C(C)C)cc(OC)c1OC`, for which the “inhibition (INH)” value in series [2] is given as 20%. For the same compound, the Rf in series [5] is reported as 0.35. Besides, the Retention_time in series [4] was 3.1 min.
Taken in the same sequence, the figures for `COc1cc(C(=O)N[C@H](c2nc(C(=O)Nc3ccc4c(c3)OCO4)cs2)C(C)C)cc(OC)c1OC` were 40%, 0.5 and 3.5 min.
Taken in the same sequence, the figures for `COc1cc2c(cc1OC)CN(C(=O)c1csc([C@@H](NC(=O)c3cc(OC)c(OC)c(OC)c3)C(C)C)n1)CC2` were 16%, 0.3 and 2.8 min.
